Screens as filed in PubChem BioAssay.
This excerpt belongs to a sample that is enriched for hits.
CHOP inhibitor = CHOP inhibition in unfolded protein response; hit rate 3.8% among 220,000; CHO-K1 CHOP-promoter luciferase, tunicamycin-induced, 15-18 h; inhibition, % at 10 µM;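 active means compounds that reduced the stress-induced luciferase reporter signal by more than about 70% of percent inhibition, limit read from the data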
PvdQ inh = P. aeruginosa PvdQ acylase inhibition; hit rate 0.063% among 340,000; inhibition, % at 10 µM; purified PvdQ acylase, fluorescence plate reader; in the data active means inhibition above about 30%, passing the limit was not always enough
UPR CHOP act = apoptotic UPR (CHOP) activation; activation, % at 10 µM; hit rate 0.34% among 330,000; CHO-CHOP luciferase reporter, luminescence; percent of tunicamycin response over DMSO baseline;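 active means at 10 µM dose, activation of 40% or more, normalized to positive control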
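Test system: CHO CHOP reporter cells. Input: 500 CHO-CHOP cells per well. Medium: F12 with 10% FBS. Technique: luciferase luminescence. Measure: percent activation relative to tunicamycin control. Dosing: 10 µM compound, 0.5% DMSO. Timing: 16-18 h cell attachment, then 6 h compound exposure, 37 °C.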
UPR XBP1 act = adaptive UPR (XBP1) activation; CHO-XBP1 luciferase reporter, IRE1-XBP1 UPR activation, luminescence; percent of tunicamycin response, DMSO as zero; activation, % at 20 µM; hit rate 0.33% among 330,000; AID 463104;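 active means versus positive control, 20 µM dose yields 30% or more activation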
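Material: CHO cell line with stable XBP1 luciferase reporter; schedule: 16-18 h cell attachment at 37 °C, then 6 h compound exposure; signal: glow luminescence from Steady-Glo reagent; medium: serum-containing F12 medium, 10% FBS; benchmarks: tunicamycin 10 µg/mL and vehicle-only wells; read-out: percent activation relative to tunicamycin reference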
Hits are given with their value; n = inactive; x = not tested or not shown.

SMILES	CHOP inhibitor	PvdQ inh	UPR CHOP act	UPR XBP1 act
COc1ccc(-c2[nH]ncc2CN2CCC(C(=O)c3ccc(F)cc3)CC2)cc1	n	n	n	n
CCCCC(CCC(=O)NNC(=O)Cc1ccccc1)C(=O)O (stereo not given)	n	n	n	n
COc1ccc(CCN(C(=O)C(F)(F)F)C(C(=O)NC2CCCCC2)c2cccs2)cc1 (stereo not given)	n	n	n	n
COc1ccc(CCn2c(C)cc(C(=O)COC(=O)c3cnc(C)cn3)c2C)cc1	x	n	n	n
CCOc1ccc2oc(C(=O)OCC(=O)NC3CCCC3)c(C)c2c1	x	n	n	n
CSc1nnc(CSCc2ccc(Cl)cc2Cl)n1-c1ccccc1	79.3	n	n	n
COC(=O)c1cc(OC)c(OC)cc1NC(=O)c1cccc(C)c1	70.5	n	n	n
CCc1c(C)nc(Nc2nc(C)c3ccc(OC)cc3n2)[nH]c1=O	n	n	n	n
C=CCn1c(SCc2nc3cc(C(=O)OC)ccc3c(=O)[nH]2)nc2sc(CC)cc2c1=O	72	n	n	n
CCC(C)C(=O)NCCc1ccc(S(N)(=O)=O)cc1 (stereo not given)	n	n	n	n
O=S(=O)(c1ccccc1)N(CC(O)Cn1c2ccccc2c2ccccc21)c1ccccc1 (stereo not given)	n	n	n	n
COc1cc(C(=O)OCC(=O)Nc2c(F)cccc2F)cc(OC)c1C	94	n	n	n
CCOC(=O)c1c(C)nc2c(c1-c1cc(OC)ccc1OC)C(=O)c1ccccc1-2	n	n	n	n
Cc1cc(C)nc(SCc2nnc(SCC(=O)Nc3ccc(Cl)c(C(F)(F)F)c3)o2)n1	75	n	n	n
CCOC(=O)C1=C(Cc2ccc(OC)cc2)C(=O)c2ccccc2C1=O	95	n	x	x
CS(=O)(=O)N1CCN(Cc2cc(=O)n3ccsc3n2)CC1	x	n	n	n
O=C(NNC1=Nc2cccc3cccc1c23)c1ccccc1Br	90	n	n	n
CC(C)(C)c1ccc(/C=N/OCC(=O)NCc2ccc(F)cc2)cc1	75	n	n	n
CN(C(=O)c1ccc2c(c1)C(=O)N(CCC1=CCCCC1)C2=O)C1CCCCC1	99	n	n	n
CC(=O)Nc1ccc(S(=O)(=O)N2CCN(S(=O)(=O)c3ccc(F)c(F)c3F)CC2)cc1	x	n	n	n
Cc1cc(C)c2nc(SCc3ccc([N+](=O)[O-])cc3)nc(C)c2c1	n	n	n	n
O=C(NNC(=O)c1cc(-c2ccc(Cl)c(Cl)c2)nc2ccccc12)Nc1ccccc1	89.2	n	n	n
O=C(NCCNC(=O)c1cc(OCC(F)(F)F)ccc1OCC(F)(F)F)Nc1ccc(OC(F)(F)F)cc1	90	n	n	n
COc1ccc(C(=O)OC(C(=O)c2ccccc2)c2ccccc2)cc1 (stereo not given)	72	n	n	n
NC(=O)CC(NC(=O)c1cccc(Br)c1)c1ccc(N2CCN(c3ccc(F)cc3)CC2)c([N+](=O)[O-])c1 (stereo not given)	x	n	n	n
SMILES	CHOP inhibitor	PvdQ inh	UPR CHOP act	UPR XBP1 act
Cc1ccc(C)c(-n2nnnc2SCC(=O)NCCC2=CCCCC2)c1	85.8	n	n	n
N#C/C=C(/N)N1CCN(c2ccc(Cl)c(Cl)c2)CC1	80	n	n	n
O=C(CN1C(=O)c2ccc(Br)cc2C1=O)NCC1CCCO1 (stereo not given)	x	n	n	n
COC(=O)[C@@]12CCCCN1[C@H](c1ccc(-c3ccc(C(C)=O)cc3)c(OC)c1)[C@@H]1C(=O)N(C)C(=O)[C@@H]12	x	n	n	n
O=C(NC(NC(=S)Nc1c(Cl)cc(Cl)cc1Cl)C(Cl)(Cl)Cl)OCc1ccccc1 (stereo not given)	88	n	n	n
COc1ccc(-c2ccc(-c3noc(-c4ccco4)n3)c(OC)n2)cc1	72	n	n	n
CCOC(=O)N1CCN(C(=O)C(C)(C)Oc2ccc(Cl)cc2)CC1	83	n	n	n
N#CC(c1ccc(F)cc1)c1ccc(C(=O)c2ccccc2)cc1 (stereo not given)	n	48.0	n	n
COc1cc2nc(NC(=O)c3ccco3)sc(=O)c2cc1OC	n	n	n	n
O=C(CCc1nnc(CCCCc2ccccc2)o1)N1CCC(N2CCCC2)CC1	n	n	n	n
O=C(NCC1COc2ccccc2O1)c1ccc(Br)s1 (stereo not given)	x	n	n	n
O=C(N[C@H]1C/C=C\C[C@H](CC(=O)N(CCO)Cc2ccccc2)C(=O)N[C@H](Cc2c[nH]c3ccccc23)COC1=O)OCC1c2ccccc2-c2ccccc21	x	n	n	n
O=C(Cn1ncc2c3ccccc3n(Cc3ccccc3)c2c1=O)NCCN1CCOCC1	x	n	n	n
COc1ccc(C(C(=O)NC2CCCCC2)N(Cc2cccs2)C(=O)Cc2c[nH]c3ccccc23)cc1OC (stereo not given)	n	n	n	n
COc1ccc(C(=O)NCCCOc2cccnc2)cc1OC1CCN(C(C)=O)CC1	x	n	n	n
CC1Oc2ccccc2N(Cc2ccccc2Cl)C1=O (stereo not given)	88.7	n	n	n
CCN=C(Nc1cccc(F)c1)SC1CC(=O)N(c2ccc(OC)cc2)C1=O (stereo not given)	90.2	n	n	n
CCc1sc(NC(=O)CCC(=O)O)nc1-c1cc2ccccc2oc1=O	n	n	n	n
O=C(O)CCCC(=O)Nc1ccccc1SCCS(=O)(=O)c1ccc(Cl)cc1	x	n	x	x
Cc1ccc(C(=O)N/N=C\c2cc3c(cc2Br)OCO3)s1	93	n	n	n
COc1cccc(NC(=O)CSc2nc3c(c(=O)n2C)SC(C)C3)c1 (stereo not given)	79	n	n	n
O=C(N/N=C/c1ccco1)C1CC1c1ccccc1 (stereo not given)	n	n	n	n
N/C(Cc1ccc([N+](=O)[O-])cc1)=N\OC(=O)C(c1ccccc1)c1ccccc1	83	n	n	n
COc1ccccc1N1CCN(CC(=O)Nc2ccc(S(=O)(=O)N3CCCCCC3)cc2)CC1	x	n	n	n
CC(C)(C)c1cc(NC(=O)CCSc2nnc3ccccn23)cc(C(C)(C)C)c1	88.4	n	n	n
SMILES	CHOP inhibitor	PvdQ inh	UPR CHOP act	UPR XBP1 act
CCCCN(C(=O)C1CCN(C(=O)c2ccccc2C)CC1)c1c(N)n(CCCC)c(=O)[nH]c1=O	x	n	n	n
CCCCn1c(=N)n(CC(=O)c2ccc([N+](=O)[O-])cc2)c2ccccc21	n	x	n	n
CN(C)CC(=O)c1ccc(-c2ccccc2)cc1	n	n	n	n
Cc1cccc(N2C(=O)CC(SC(=Nc3ccccc3)Nc3ccccc3)C2=O)c1 (stereo not given)	n	n	n	n
COc1ccc(/C=N/n2c(=O)[nH]c3c([nH]c4ccc(C)cc43)c2=O)cc1CN1CCOCC1	n	n	x	x
Cn1c(=O)n(C)c2cc([N+](=O)[O-])c(N3CCN(S(=O)(=O)c4ccc(C(C)(C)C)cc4)CC3)cc21	75.0	n	n	n
CCCCN(C(=O)C1CCCO1)c1c(N)n(CCC)c(=O)[nH]c1=O (stereo not given)	x	n	n	n
COc1ccc(CCN2CC(C(=O)OCC(=O)NC(C)c3cccc(Cl)c3)CC2=O)cc1OC (stereo not given)	x	n	n	n
NC(=O)CC(NC(=O)c1ccccc1)c1ccc(NCCc2ccc(F)cc2)c([N+](=O)[O-])c1 (stereo not given)	91.8	n	n	n
O=[N+]([O-])c1ccc(-c2ccc(/C=N/Nc3nc(N4CCCC4)nc(N4CCCC4)n3)o2)cc1	n	n	n	n
CC(C)(C)C(=O)n1nc(-c2ccccc2)oc1=O	70.0	n	n	n
CN(C(=O)/C(N=Nc1cccc(C(F)(F)F)c1)=C(\O)C(F)(F)F)c1ccccc1	73	n	n	n
